Test results taken from ChEMBL document CHEMBL1134354, “Anti-AIDS agents. 42. Synthesis and anti-HIV activity of disubstituted (3'R,4'R)-3',4'-di-O-(S)-camphanoyl-(+)-cis-khellactone analogues” (J Med Chem, 2001).
Activity calls are given as the source filed them. The rule behind the calls is not given here.

Key:
H9 [1] = test: Inhibitory activity against HIV-1 replication in H9 lymphocytes; assay type: functional, cell-based; conditions: Homo sapiens
In short: (§1)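 They were infected with HIV-1 at a moi of 0.1–0.01 for 4 h, washed three times, and then cultured for 4 days with graded drug concentrations; AZT was run as a control. Day-4 cell-free supernatant p24 was measured by ELISA. Toxicity was measured by Coulter counts of mock-infected cells.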

H9 [2] = test: Toxicity was determined in H9 lymphocytes; assay type: functional, cell-based; conditions: Homo sapiens; in short: as §1
[3] = Therapeutic index is the ratio of IC50 to EC50 in H9 lymphocytes; assay type: cell-based; conditions: human, read-out: TI; in short: as §1
H9 [4] = test: Inhibitory activity against HIV-1 replication in H9 lymphocytes; NS= no suppression; assay type: functional, cell-based; conditions: Homo sapiens; in short: as §1

| EC50 (H9 [1]) [nM] | Structure (SMILES) | IC50 (H9 [2]) [µM] | selectivity ratio [3] | NS (H9 [4]) |
| --- | --- | --- | --- | --- |
| 1540 | Cc1cc(=O)oc2c3c(cc(OCc4ccccc4)c12)OC(C)(C)[C@H](OC(=O)C12CCC(C)(C(=O)O1)C2(C)C)[C@@H]3OC(=O)C12CCC(C)(C(=O)O1)C2(C)C (stereo partly drawn) | 135 | 87.7 | – |
| 2.12 | CC1(C)Oc2ccc3c4c(c(=O)oc3c2[C@@H](OC(=O)C23CCC(C)(C(=O)O2)C3(C)C)[C@H]1OC(=O)C12CCC(C)(C(=O)O1)C2(C)C)CCCC4 (stereo partly drawn) | > 148 | > 69800 | – |
| 0.00721 | COc1cc2c(c3oc(=O)cc(C)c13)[C@@H](OC(=O)C13CCC(C)(C(=O)O1)C3(C)C)[C@@H](OC(=O)C13CCC(C)(C(=O)O1)C3(C)C)C(C)(C)O2 (stereo partly drawn) | > 150 | > 2.08e+07 | – |
| 4.19 | Cc1cc2c(c3oc(=O)cc(C)c13)[C@@H](OC(=O)C13CCC(C)(C(=O)O1)C3(C)C)[C@@H](OC(=O)C13CCC(C)(C(=O)O1)C3(C)C)C(C)(C)O2 (stereo partly drawn) | > 154 | > 36800 | – |
| 0.256 | CC1(C)Oc2ccc3ccc(=O)oc3c2[C@@H](OC(=O)C23CCC(C)(C(=O)O2)C3(C)C)[C@H]1OC(=O)C12CCC(C)(C(=O)O1)C2(C)C (stereo partly drawn) | – | 137000 | – |
| 1.92 | Cc1c(C)c2ccc3c(c2oc1=O)[C@@H](OC(=O)C12CCC(C)(C(=O)O1)C2(C)C)[C@@H](OC(=O)C12CCC(C)(C(=O)O1)C2(C)C)C(C)(C)O3 (stereo partly drawn) | > 154 | > 80200 | – |
| – | Cc1cc2c(c3oc(=O)cc(C(C)C)c13)[C@@H](OC(=O)C13CCC(C)(C(=O)O1)C3(C)C)[C@@H](OC(=O)C13CCC(C)(C(=O)O1)C3(C)C)C(C)(C)O2 (stereo partly drawn) | > 147 | – | inactive |
| 43700 | Cc1c(-c2ccccc2)c(=O)oc2c3c(ccc12)OC(C)(C)[C@H](OC(=O)C12CCC(C)(C(=O)O1)C2(C)C)[C@@H]3OC(=O)C12CCC(C)(C(=O)O1)C2(C)C (stereo partly drawn) | > 140 | > 3.2 | – |
| 2.01 | Cc1c(Cl)c(=O)oc2c3c(ccc12)OC(C)(C)[C@H](OC(=O)C12CCC(C)(C(=O)O1)C2(C)C)[C@@H]3OC(=O)C12CCC(C)(C(=O)O1)C2(C)C (stereo partly drawn) | 104 | 51700 | – |
| 9.1 | Cc1cc2c(C)cc3c(c2oc1=O)[C@@H](OC(=O)C12CCC(C)(C(=O)O1)C2(C)C)[C@@H](OC(=O)C12CCC(C)(C(=O)O1)C2(C)C)C(C)(C)O3 (stereo partly drawn) | > 154 | > 16900 | – |
